The source of these data is ChEMBL document CHEMBL1122497, “A polymeric drug for treatment of inflammatory bowel disease” (1983).

Values joined by “and” are separate entries in the source; they are usually repeats but may differ in a detail not shown here. Identical values can stand only once.

Assay [1] is filed under the species Cavia porcellus. As to the kind of experiment: Tested for cecal ulceration in diarrhea at 60 umol concentration of compound. It is filed as functional. The essentials:
(§1)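 Male Hartley guinea pigs (242-265 g), groups of 20, were gavaged twice daily with agent solutions or suspensions for 3 days. Then 5 wt % sterile degraded carrageenan was given as the sole drinking fluid, with dosing continued. Diarrhea was checked twice daily, body weight every 3 days, and necropsy done after 24 days of carrageenan.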

The species named for assay [2] is Cavia porcellus. As to the kind of experiment: Tested for cecal ulceration in necropsy at 60 umol concentration of compound. It is filed as functional. The essentials: as §1
The species entered for assay [3] is Cavia porcellus. As to the kind of experiment: Tested for cecal ulceration with mortality at 60 umol concentration of compound. The class given is functional. The essentials: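 Male Hartley guinea pigs (242-265 g, groups of 20) gavaged twice daily with 60 µmol doses as solution or suspension for 3 days. They were then given 5 wt % sterile degraded carrageenan as sole drinking fluid while dosing continued. Diarrhoea was checked twice daily and weight every 3 days. The study ended after 24 days of carrageenan, with necropsy and blind histology scored against untreated controls (Student's t test).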

The species named for assay [4] is Cavia porcellus. As to the kind of experiment: Tested for weight loss in guinea pig at 60 umol concentration of compound. It is filed as functional. The essentials:
as §1

For assay [5], the species on record is Cavia porcellus. Description: Tested for mean score after quantitative histological evaluation result in guinea pig. The class given is functional. Also on record: scale not given here. The essentials:
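Carrageenan colitis in male Hartley guinea pigs: 3 days of twice-daily gavage, then 5 wt % degraded carrageenan drinking water for 24 days with dosing continued. All animals, including early deaths, were scored histologically, reviewed blind by two evaluators. Total points per group were averaged and compared with untreated controls by Student's t test.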

For assay [6], the species on record is Rattus norvegicus. Description: Tested for peak serum concentration in rat 4. The class given is functional, organism-based. In short, it runs like this:
(§2)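 Nonfasted female Sim:(SD)fBr rats (200-300 g), acclimated 72 h in metabolism cages, got a single oral dose (20 mg polymer or 16 mg SASP) as aqueous solution or suspension. Blood, urine and feces were collected to 96 h. Samples were β-glucuronidase-treated (37 °C, 18 h), acetylated, extracted and read fluorimetrically (ex 295, em 460 nm) against N-Ac-ASA standards.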

For assay [7], the species on record is Rattus norvegicus. Description: Tested for peak serum concentration in rat 6. The class given is functional, organism-based. In short, it runs like this:
as §2

The species named for assay [8] is Rattus norvegicus. As to the kind of experiment: Tested for peak serum concentration in rat. The class given is functional, organism-based. In short, it runs like this: as §2
For assay [9], the species on record is Rattus norvegicus. Description: Tested for peak serum concentration in rat 5. The class given is functional, organism-based. The essentials: as §2
In assay [10] the test system is Rattus norvegicus. Description: Tested for total administered dose in rat 1. The class given is functional. In short, it runs like this: as §2
Assay [11] relates to Rattus norvegicus. As to the kind of experiment: Tested for total administered dose in rat 2. It is filed as functional. The essentials:
as §2

The subject of assay [12] is Rattus norvegicus. Description: (§3) Tested for peak serum concentration in feces after oral administered dose in rat 3. The class given is functional. The essentials:
as §2

Assay [13] concerns Rattus norvegicus. The assay is described as §3. It is filed as functional. The essentials:
as §2
This is another data set of the same source.

For assay [14], the system named is Rattus norvegicus. Description: Tested for peak serum concentration in feces after oral administered dose in rat 2. It is filed as functional. In short, it runs like this:
as §2

For assay [15], the system named is Rattus norvegicus. Description: Tested for peak serum concentration in urine after oral administered dose in rat 2. The class given is functional. In short, it runs like this:
as §2

The test system of assay [16] is Rattus norvegicus. Description: Tested for peak serum concentration in urine after oral administered dose in rat 1. It is filed as functional. The essentials:
as §2

For assay [17], the system named is Rattus norvegicus. As to the kind of experiment: Tested for peak serum concentration in feces after mean oral administered dose in rat. The class given is functional. The essentials:
as §2

For assay [18], the system named is Rattus norvegicus. Description: Tested for peak serum concentration in feces after oral administered dose in rat 1. The class given is functional. In short, it runs like this:
as §2

Assay [19] deals with Rattus norvegicus. Description: Tested for peak serum concentration in urine after oral administered dose in rat 3. It is filed as functional. The essentials: as §2
For assay [20], the system named is Rattus norvegicus. Description: Tested for peak serum concentration in urine after mean oral administered dose in rat. It is filed as functional. The essentials: as §2
The subject of assay [21] is Rattus norvegicus. As to the kind of experiment: Tested for peak serum concentration in urine after oral administered dose in rat 4. The class given is functional. In short, it runs like this: as §2
Assay [22] concerns Rattus norvegicus. As to the kind of experiment: (§4) Tested for peak serum concentration in feces after oral administered dose in rat 6. It is filed as functional. In short, it runs like this:
as §2

The subject of assay [23] is Rattus norvegicus. Description: Tested for total administered dose in rat 4. It is filed as functional. In short, it runs like this: (§5)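 Nonfasted female Sim:(SD)fBr rats (200-300 g), acclimated 72 h to metabolism cages, got one oral dose as aqueous solution or suspension. Blood, urine and feces were collected to 96 h. Samples were hydrolysed with β-glucuronidase (pH 6.9, 37 °C, 18 h), acetylated, extracted with 4-methyl-2-pentanone and back-extracted into pH 6.0 buffer. Total 5-ASA plus metabolites were read fluorimetrically (ex 295, em 460 nm) against N-Ac-ASA standards.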

The subject of assay [24] is Rattus norvegicus. As to the kind of experiment: Tested for total administered dose in rat 5. It is filed as functional. In short, it runs like this: as §2
Assay [25] relates to Rattus norvegicus. Description: Tested for peak serum concentration in urine after oral administered dose in rat 5. The class given is functional. The essentials: as §2
The test system of assay [26] is Rattus norvegicus. As to the kind of experiment: Tested for peak serum concentration in feces after oral administered dose in rat 5. It is filed as functional. The essentials:
as §5

Assay [27] concerns Rattus norvegicus. As to the kind of experiment: Tested for peak serum concentration in feces after oral administered dose in rat 4. The class given is functional. In short, it runs like this: as §2
Assay [28] relates to Rattus norvegicus. Description: Tested for peak serum concentration in urine after oral administered dose in rat 6. It is filed as functional. In short, it runs like this: as §2
Assay [29] relates to Rattus norvegicus. The assay is described as §4. It is filed as functional. In short, it runs like this:
as §5
The source holds these as a separate data set.

For the compound `Nc1ccc(S(=O)(=O)Nc2ccccn2)cc1` [SULFAPYRIDINE], the Incidence in the assay filed under Cavia porcellus [1] amounted to 80%; in the assay listed under Cavia porcellus [2], 90%; in the assay filed under Cavia porcellus [3], 15%. For the same compound, the Weight loss in the assay filed under Cavia porcellus [4] stood at 17 g. This compound gave a Mean score in the assay filed under Cavia porcellus [5] of 3.11.

With `O=C(O)c1cc(/N=N/c2ccc(S(=O)(=O)Nc3ccccn3)cc2)ccc1O`, the Concentration in the assay filed under Rattus norvegicus [6] is 7.9 nM ml-1; in the assay listed under Rattus norvegicus [7], 4.8 nM ml-1; in the assay filed under Rattus norvegicus [8], 2.5 nM ml-1 and 5.6 nM ml-1; in the assay filed under Rattus norvegicus [9], 4 nM ml-1.

With `O=C([O-])c1cc(/N=N/c2ccc(S(=O)(=O)Nc3ccccn3)cc2)ccc1O.[Na+]` [POLYMER OF SULFASALAZINE], the Dose stood at 12% in the assay on Rattus norvegicus [10]; 18.9% with Rattus norvegicus [11]; 29.7% in the assay with Rattus norvegicus [12]; 22% in the assay on Rattus norvegicus [13]; 9.4% in the assay on Rattus norvegicus [14]; 9.5% in the assay on Rattus norvegicus [15]. In addition, the Dose with Rattus norvegicus [16] is 6.7%; in the assay on Rattus norvegicus [18] it was 5.3%; with Rattus norvegicus [19], 7.7%; in the assay on Rattus norvegicus [20] it was 8%. In addition, the results for the Incidence in the assay filed under Cavia porcellus [1], in the assay listed under Cavia porcellus [2] and in the assay listed under Cavia porcellus [3] were 85%, 85% and 25%, respectively. Besides, the “Percent of oral dose recovered in feces” value in the assay on Rattus norvegicus [17] is 12.3% and 20.2%. Besides, in the assay filed under Cavia porcellus [4], the Weight loss is listed as 37 g. Further, the Mean score in the assay filed under Cavia porcellus [5] is 2.16.

For the compound `O=C(O)c1cc(/N=N/c2ccc(S(=O)(=O)Nc3ccccn3)cc2)ccc1O` [SULFASALAZINE], the Dose with Rattus norvegicus [21] was 3%; with Rattus norvegicus [22], 16.4%; in the assay with Rattus norvegicus [23] it was 10.7%; in the assay with Rattus norvegicus [24], 17.2%; with Rattus norvegicus [25], 3.2%; in the assay with Rattus norvegicus [26], 14%. Also, the Dose is on record as 7.7% in the assay on Rattus norvegicus [27], 5% in the assay on Rattus norvegicus [28], 3.7% in the assay on Rattus norvegicus [20] and 11.4% with Rattus norvegicus [29]. In addition, the values for the Incidence in the assay filed under Cavia porcellus [1], in the assay filed under Cavia porcellus [2] and in the assay filed under Cavia porcellus [3] were 100%, 90% and 40%, respectively. Also, the “Percent of oral dose recovered in feces” value in the assay on Rattus norvegicus [17] is 11% and 14.7%. Moreover, in the assay filed under Cavia porcellus [4], the Weight loss came to 44 g. This compound yielded a Mean score in the assay filed under Cavia porcellus [5] of 2.68.

Regarding `Nc1ccc(O)c(C(=O)O)c1` [MESALAMINE], the Incidence turned out to be 83% in the assay filed under Cavia porcellus [1], 83% in the assay filed under Cavia porcellus [2] and 28% in the assay filed under Cavia porcellus [3]. The Weight loss in the assay listed under Cavia porcellus [4] stood at 12 g. The compound also displayed a Mean score in the assay filed under Cavia porcellus [5] of 2.4.
